Test results from article PMC3276691 (Journal of Medicinal Chemistry, 2012).

Key:
[1] = test system: TLR8; assay: Inhibition of TLR8-mediated cytokine and chemokine production in hPBMCs; format: cell-based, human; conditions: 12 h, proinflammatory cytokines (Fig. 4)
[2] = test system: TLR7; assay: Inhibition of TLR7-mediated cytokine and chemokine production in hPBMCs; format: cell-based; conditions: Homo sapiens, 12 h, read-out: IC50, inhibition of TLR7-induced cytokine and chemokine release
[3] = test system: TLR7; assay: Schild plot analysis of inhibition of TLR7-induced activation; format: cell-based, human; conditions: imidazoquinoline TLR7-specific agonist, checker-board format
[4] = test system: TLR8; assay: Schild plot analysis of inhibition of TLR8-induced activation; format: cell-based, human; conditions: CL075 TLR8-specific agonist, checker-board format
[5] = test system: human peripheral blood mononuclear cells; assay: IFN-α induction in human PBMCs; format: cell-based; conditions: hPBMCs, 12 h, graded concentrations
Method in brief: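 PBMCs from healthy donors, isolated by Ficoll-Hypaque gradient centrifugation and stimulated with graded concentrations of test compound for 12 h. Supernatants collected by centrifugation and diluted 1:20. IFN-α measured in triplicate by high-sensitivity human IFN-α-specific ELISA.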

| IC50 [2] [nM] | SMILES | Inhibition of TNF-α and IL-1β production [1] | Schild plot slope, TLR7 inhibition [3] | Schild plot slope, TLR8 inhibition [4] | IFN-α induction [5] |
| --- | --- | --- | --- | --- | --- |
| – | CCN(CC)CCCC(C)Nc1ccnc2cc(Cl)ccc12 (stereo not drawn) [Chloroquine, chloroquine, reference compound] | feeble inhibitor | – | – | – |
| 50 to 300 | Nc1nc2ccccc2c2c1nc(CCCc1nc3c(N)nc4ccccc4c3n1Cc1ccccc1)n2Cc1ccccc1 [Compound 4a, 2,2′-(propane-1,3-diyl)bis(1-benzyl-1H-imidazo[4,5-c]quinolin-4-amine)] | potently inhibits | 1.12 | 0.51 | – |
| – | CCCCc1nc2c(N)nc3ccccc3c2n1Cc1ccc(CNC(=O)CCCCCCCCCCC(=O)NCc2ccc(Cn3c(CCCC)nc4c(N)nc5ccccc5c43)cc2)cc1 [Compound 10c] | – | – | – | most potent |
